Experiment: Toxicity liver stage against HepG2, at 10uM
Type: cell-based
Parameters: test concentration 10 uM, cell line HepG2-A16-CD81EGFP
Conditions: human, HepG2-A16-CD81EGFP cells; read-out: INHIBITION
Summary of the method: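 Uninfected HepG2-A16-CD81EGFP cells, 3 × 10^3 per well, 1536-well, plated on prespotted compound at 10 μM final, parasite-free screening media added to match infected plates; puromycin 10 μM positive, DMSO 0.5% negative; run in parallel with 48 h PbLuc assay at 37 °C, 5% CO2; viability by CellTiter-Glo luminescence, normalized to controls.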

Row | Structure (SMILES) | cytotoxicity at 10 µM [%]
1 | CCN1CCCC(C)(C(=O)NCCCc2nc(C)cs2)C1 (stereo unspecified) | 1.54
2 | CC(=O)N[C@@H](CC(C)C)C(=O)N1CCC(n2cc(CC(C)C)nn2)CC1 | -10.8
3 | CC(C)c1nc(CN(C)C2CCN(Cc3nnc(C4CC4)o3)C2)no1 (stereo unspecified) | 5.87
4 | CN(Cc1cccc(C#N)c1)S(=O)(=O)N1CCOCC1 | 6.95
5 | O=C(CCC1CCCC1)N1CCC(c2cc3ncccc3c(O)n2)CC1 | -4.82
6 | CNC(=O)c1cc2c(nc1NCC(C)C)CCN(CCOC)CC2 | -147
7 | CCOCCCNC(=O)C(NC(=O)Cc1cccs1)c1ccc(C)cc1 (stereo unspecified) | 13.2
8 | COc1ccc(-c2nc(CCNC(=O)NC3CCC(O)CC3)co2)cc1 (stereo unspecified) | 7.66
9 | CCc1nc(CN2CCN(C(=O)c3cncnc3CC)CC2)cs1 | -11.4
10 | Cc1ccc(-n2ccnc2)c(C(=O)NCCOCC(F)(F)F)c1 | -136
11 | CC(C)(C)n1cc(C2=CCN(CCc3ccccn3)CC2)cn1 | -0.505
12 | Cn1cc(CN2CC3(CCN(C(=O)c4cscn4)C3)C2)cn1 | -11.9
13 | CCN(CC)c1ncc(CNC2CCc3nc(C)nn3C2)s1 (stereo unspecified) | 2.78
14 | CC(C)CC(=O)N[C@H](C)c1c(-c2ccc(Cl)cc2)noc1C(=O)O | 4.76
15 | O=C(CN1CCCC(c2ncc[nH]2)C1)NCC(F)(F)F (stereo unspecified) | 9.37
16 | c1cc(COC[C@]23COC[C@H]2CN(Cc2ccncc2)C3)ccn1 | -63.5
17 | c1cc(-c2ccc3c(c2)C2(CC3)CCN(c3nncs3)CC2)ccn1 | 1.13
18 | CCc1nccn1C1CCCN(C(=O)Cc2n[nH]c3ccccc23)C1 (stereo unspecified) | -0.337
19 | O=C(c1cccnc1-c1ccoc1)N1C[C@@H]2CC[C@H]1C2 | 6.3
20 | C=Cc1ccc(C(=O)NC2CCCc3nc(N(C)C)ncc32)cc1 (stereo unspecified) | 8.18
21 | COC(=O)c1ccc(CNC(C)(C)c2ccccc2OC)o1 | -0.651
22 | Cc1ccc(N2CC[C@H]3OCC[C@@]3(C(=O)NCC3CC3)C2)nn1 | 3.22
23 | CC(=O)c1ccc(N2CCCC(CO)(Cc3ccccc3F)C2)nc1 (stereo unspecified) | 8.59

Row | Structure (SMILES) | cytotoxicity at 10 µM [%]
24 | COCc1ncn2c1CN(C(=O)Nc1cccc(OC)c1)CC2 | 12.7
25 | Cc1cc2c(c(-c3c[nH]c(C)n3)c1)OC(CN)C2 (stereo unspecified) | 4.24
26 | Cn1cc(CN2CCc3c(COCc4ccncc4)cncc3C2)cn1 | -2.37
27 | CS(=O)(=O)N[C@@H]1CN(Cc2ccncc2)C[C@@H]2CCCO[C@@H]21 | 13.1
28 | Cc1oc(-c2ccc(Cl)cc2)nc1C(=O)NC1=NCCS1 | 4.65
29 | O=C1NC(c2cccnc2)=NC12CCN(CCCc1ccccc1)CC2 | 1.68
30 | CCNC(=O)[C@@H]1C[C@@H](N)CN1Cc1ccc2cccc(Cl)c2n1 | 12.9
31 | COc1ccc(CCC(=O)NCCN2CCC(c3cccs3)CC2)cc1 | 4.59
32 | O=C(c1ccoc1)N1CCC(O)(C(F)(F)F)CC1 | 3.88
33 | COCC1CC2(CCN(Cc3ccccn3)CC2)CN1C(C)C (stereo unspecified) | -7.16
34 | Cc1cc(C)c2c(c1)C(NC(=O)CSCc1ccncc1)CCO2 (stereo unspecified) | 4.17
35 | Cc1ccoc1C1=NNC(=CN2CCCC(Cn3cncn3)C2)O1 (stereo unspecified) | -2.07
36 | CCc1cc(NCCNC(C)=O)nc(N2CCCC2)n1 | -6.77
37 | O=C(CCc1cc(O)no1)N1CCCC(OCc2cccnc2)C1 (stereo unspecified) | -12.7
38 | O=C(c1ccc(Sc2ccccn2)cc1)N1CCCSCC1 | 11.5
39 | CCc1noc(CN2C[C@@H]3CC[C@H]2CN(C2Cc4ccccc4C2)C3)n1 | -0.268
40 | O=C(Cc1ccc(F)c(Br)c1)NC1CCN(CC(F)F)CC1 | -22
41 | Cc1noc(C)c1CN1CCC(c2ccnn2CCO)CC1 | -9.73
42 | Cc1cc(NC(=O)NCc2ccc(S(=O)(=O)N3CCCC3)s2)no1 | -2.24
43 | COCCc1nc(CN2CC(C)(c3ccccc3)CCC2=O)no1 (stereo unspecified) | -3.07
44 | COc1cccc(C(c2c(C)n[nH]c2O)c2c(C)n[nH]c2O)c1OC | 12.4
45 | CCS(=O)(=O)N1CCC2(CC(=O)N(c3ccccc3C)C2)C1 (stereo unspecified) | 2.82
46 | CC1CCCN(C(=O)c2cc(-c3ccco3)cs2)C1 (stereo unspecified) | 7

Row | Structure (SMILES) | cytotoxicity at 10 µM [%]
47 | CCN(CC1CCOC1)C(=O)c1ccccc1S(C)(=O)=O (stereo unspecified) | -0.945
48 | O=c1ncn(-c2ccc(F)cc2)c2ncccc12 | 0.946
49 | c1ccc(C2CCN(c3ncnc4c3CCNC4)CC2)cc1 | 5.03
50 | Cc1nc(N2CCN(C(=O)CC3CCCC3)CC2)c2cnn(C)c2n1 | 6.24
51 | CSCCC(=O)N1CCC(c2nccn2Cc2cscn2)CC1 | 1.41
52 | CN1CCCN(C(=O)NCCNc2ncccc2C#N)CC1 | 6.75
53 | Cc1ncc2c(c1CNC(=O)C1(C)CC1)CCNC2 | -50.3
54 | COCCN(CCN(C)C)C(=O)NC1CCc2ccccc2C1 (stereo unspecified) | -5.17
55 | CCC(C)[C@H](N)c1nnc(SCC(=O)Nc2ccc(C)cc2C)o1 (stereo partly specified) | -3.32
56 | CCN1CCCC12CCN(C(=O)c1nccn1C)CC2 | 7.89
57 | COCCN1C[C@@H]2CC[C@H]1CN(C(=O)c1ccc(Cl)cc1)C2 | -8.03
58 | O=C(N1CCOCC1)[C@@]12CCO[C@@H]1CCN(CC1CCCC1)C2 | -0.385
59 | CNc1cc(C(=O)N(C)Cc2cc(-c3cccs3)n[nH]2)ccn1 | -9.22
60 | CC(C)(C)C(=O)NCCC(=O)NC(C)(C)c1ccc2c(c1)OCO2 | -1.26
61 | CNC(=O)Cn1nnc(-c2cc3ccccc3o2)n1 | 5.65
62 | Cn1cc(CN2CC[C@H]3O[C@H](C(=O)Nc4cnccn4)CC[C@H]32)cn1 | -135
63 | Cn1cc(N2C(=O)CC[C@@H]3[C@H]2CCN3Cc2cccc(C#N)c2)cn1 | 8.51
64 | CNc1snc(C)c1C(=O)N1CCCC(n2ccnc2)C1 (stereo unspecified) | -13.8
65 | O=C1CCCN1CCc1noc(-c2ccc(Cl)cc2)n1 | 7.9
66 | Cc1ccnc(N2CCN(C3CCS(=O)(=O)C3)CC2)n1 (stereo unspecified) | -2.71
67 | CCC(C)Oc1cc(C(=O)Nc2nnc(C(C)C)[nH]2)ccn1 (stereo unspecified) | -11.2
68 | O=C(NCCN1CCOCC1)c1n[nH]c(=O)c2ccccc12 | 0.376
69 | CO[C@@H]1CCN(Cc2nccs2)C[C@@H]1Cc1ccccc1 | -69.5

Row | Structure (SMILES) | cytotoxicity at 10 µM [%]
70 | COc1cc(C)c2c(c1C)C[C@H]([C@H](C)C(=O)O)CC2 | -0.95
71 | CC(C)c1nccc(-c2nccn2CCN(C)S(C)(=O)=O)n1 | 7.53
72 | OCC1(Cc2ccc(Cl)cc2)CCN(Cc2ccccc2O)CC1 | -137
73 | Cc1nc(CCC(N)=O)cc(C2CCCN2S(C)(=O)=O)n1 (stereo unspecified) | -5.32
74 | Cn1cc(-c2cnc(N3CCOCC3)nc2)cc1C(=O)N1CCCC1 | -10.6
75 | FC1(F)CCNCC12CCN(c1ncccn1)C2 (stereo unspecified) | 6.65
76 | COc1ccc(C[C@H]2CN(C(=O)C3CC3)CC[C@H]2OC)cc1 | 2.67
77 | COC(=O)c1cccc(C(=O)N2CCN(c3cccc(C)c3C)CC2)n1 | 79.9
78 | CCS(=O)(=O)N1CCC2(CC1)CN(c1cccnc1)C(=O)CO2 | -109
79 | CCOCC(O)CN1CCN(C(=O)c2ccncc2)CC1 (stereo unspecified) | 10
80 | COCCN(Cc1cccnc1)c1nc(C)nc2oc(C)nc12 | -44.1
81 | Cc1cnc(NC(=O)NC(CCO)c2cccs2)s1 (stereo unspecified) | 5.53
82 | NCC(=O)N1CCCC1c1ccc(C(=O)NCc2ccoc2)s1 (stereo unspecified) | 1.68
83 | Cc1ccc2c(c1)Oc1ncccc1C(=O)N2 | 5.15
84 | CCN1CCC2(CCC1=O)CN(c1cnc3ccccc3n1)CCN2C (stereo unspecified) | 1.79
85 | Cn1cc(CCNC(=O)NCc2nnc3n2CCC3)cn1 | -6.08
86 | CC(C)CCC(=O)NC(C#N)CC(C)C (stereo unspecified) | 2.53
87 | Cc1cc(NC(C)Cc2cccs2)n2nccc2n1 (stereo unspecified) | 1.22
88 | CN(C)c1ncccc1CNC(=O)c1csc(Br)c1 | -1.35
89 | CCOCCC(=O)Nc1cccc(Cl)c1C(N)=O | -8.59
90 | CCC(=O)NC(c1ccc(C)cc1)c1cccc(S(C)(=O)=O)c1 (stereo unspecified) | -7.62
91 | CN(C)C[C@H]1C[C@@H](CO)CN(C(=O)c2cc(=O)[nH]c3cc(F)ccc23)C1 | -4.16
92 | CN(CC(=O)N1CC(Oc2ccccc2Cl)C1)Cc1ccncc1 | -2.67

Row | Structure (SMILES) | cytotoxicity at 10 µM [%]
93 | CN1CCC(N(Cc2ccccc2)C(=O)c2nccn3ccnc23)CC1 | 3.52
94 | CN1CCCCC(C2CCN(S(=O)(=O)c3cn(C)cn3)CC2)C1=O (stereo unspecified) | 3.13
95 | CC(C)CN1C[C@H]2CCN(C(=O)C3CCCO3)CC[C@H]2S1(=O)=O (stereo partly specified) | 19.3
96 | Cc1cccc(OCCNC(=O)CN2CCCC2Cn2cccn2)c1 (stereo unspecified) | -9.46
97 | COc1nccnc1N1CCCC2(C1)C(=O)N(C)c1ccccc12 (stereo unspecified) | -6.47
98 | c1csc(SCC2CN=C(N3CCOCC3)S2)c1 (stereo unspecified) | 10.3
99 | O=C(CCCc1ncc(-c2ccccc2)o1)N1CCN(CCO)CC1 | -4.69
100 | Cc1nnc(NC(=O)NCc2cc(F)cc(F)c2)s1 | -6.07
101 | Cc1nccn1-c1ccc(CNC(=O)c2ccc(O)nc2)cn1 | 1.75
102 | CN(C)C(=O)c1nc2c(s1)CCN(C(=O)c1ccc(Cl)cc1)CC2 | -14.2
103 | CCc1nccn1CC(=O)N1C[C@@H]2CC[C@H]1CN(c1ncccn1)C2 | -7.9
104 | Cn1cc(CN2CCO[C@H]3C(Cn4cccn4)CC[C@@H]32)cn1 (stereo partly specified) | -3.12
105 | CN1CCC(N(CCc2ccccc2)C(=O)c2ccoc2)CC1 | -5.42
106 | Cc1ccc(C(=O)NCCCN2CCOCC2)c(Cl)c1 | -12.5
107 | COc1cccc(N2CC3(CCN(Cc4nccn4C)C3)CC2=O)c1 (stereo unspecified) | -83
108 | CS(=O)(=O)N1CC2(CCN(CC3CCCCC3)CC2)Cc2ccccc21 | 6.25
109 | CC(=O)N[C@@H]1CN(C(=O)c2ccoc2)C[C@H]1c1ccc(C)cc1 | 16.2
110 | O=C(CN1CCSCC1c1ccccc1)N1CCOCC1 (stereo unspecified) | -5.88
111 | COCC(=O)N1CCN(Cc2cc(-c3ccncc3)nn2C)CC1 | -4.17

From ChEMBL document CHEMBL4513216, “Probing the Open Global Health Chemical Diversity Library for Multistage-Active Starting Points for Next-Generation Antimalarials” (ACS Infect Dis, 2020)
